Assay results published in ChEMBL document CHEMBL1687745 (Antimicrob Agents Chemother, 2009).
Values after ≈ are worked out from the molar mass of the structure shown. Active and inactive are the calls of the source. The rule behind the calls is not given here.

What was measured:
Bacillus anthracis [1] = assay: Antimicrobial activity against Bacillus anthracis Sterne spores by broth microdilution method; format: functional
Bacillus licheniformis = assay: Antimicrobial activity against Bacillus licheniformis clinical isolate by broth microdilution method; format: functional
Staphylococcus aureus [2] = assay: Antimicrobial activity against methicillin-resistant Staphylococcus aureus clinical isolate by broth microdilution method; format: functional
Burkholderia mallei = assay: Antimicrobial activity against Burkholderia mallei ATCC 23344 by broth microdilution method; format: functional
Staphylococcus aureus [3] = assay: Antibacterial activity against MBX 1090 resistant Staphylococcus aureus NCTC8325 isolates selected on 10 to 12 days of serial passage through MBX 1090; format: functional
Method in brief: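 Eight independent S. aureus NCTC8325 cultures were grown with compound at 0.125× to 128× MIC. Each day, cells were passaged from the highest-concentration well still showing >50% of untreated growth, for up to 20 days. Colonies isolated from resistant cultures were confirmed by MIC assay.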

Enterococcus faecalis [4] = assay: Antimicrobial activity against Enterococcus faecalis clinical isolate by broth microdilution method; format: functional
Method in brief: (§1)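 Broth microdilution. Log-phase cultures (5 × 10^5 CFU/ml) seeded in 96-well plates with compound from 0 to 20 µM or 1% DMSO control. Incubated at 37°C for 16 to 20 h. Growth read as absorbance at 600 nm.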

Bacillus pumilus = assay: Antimicrobial activity against Bacillus pumilus clinical isolate by broth microdilution method; format: functional; method in brief: as §1
Bacillus anthracis [5] = assay: Protection against Bacillus anthracis Sterne spores induced cell death in mouse J774A1 cells assessed as dead cells at 10 uM by Sytox green dye staining assay relative to untreated control; format: functional, J774.A1
Yersinia pestis = assay: Antimicrobial activity against Yersinia pestis by broth microdilution method; format: functional
Bacillus anthracis [6] = assay: Antimicrobial activity against Bacillus anthracis Sterne vegetative cells by broth microdilution method; format: functional
Staphylococcus aureus [7] = assay: Antimicrobial activity against Staphylococcus aureus ATCC 25923 by broth microdilution method; format: functional; method in brief: as §1
Bacillus subtilis [8] = assay: Inhibition of DNA synthesis in Bacillus subtilis BD54 at 5 X MIC by [3H]thymidine incorporation assay; format: functional, organism-based
Method in brief: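 Precursors were [methyl-3H]thymidine (DNA), [5-3H]uridine (RNA), L-[4,5-3H]leucine (protein) and N-acetyl-D-[1-3H]glucosamine (cell wall). Samples taken over time, precipitated with equal volume of ice-cold 20% TCA, filtered on glass fibre, and counted. cpm plotted against time.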

Bacillus subtilis [9] = assay: Effect on bacterial membrane permeability in Bacillus subtilis BD54 upto 10 times MIC using DiSC3 fluorescent dye staining based fluorimetric assay; format: functional, organism-based
Method in brief: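 B. subtilis BD54 grown in LB to OD600 0.4–0.5, washed, and resuspended to OD600 0.1 in 5 mM HEPES pH 7.4 with 20 mM glucose. Loaded with 1 µM DiSC3(5) for 10 min at room temperature, then 100 mM KCl added. […] Fluorescence read at 5 min (ex 622, em 670 nm). DNP 200 µg/ml positive control; mean ± SD of 8 wells.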

Enterococcus faecium = assay: Antimicrobial activity against vancomycin-resistant Enterococcus faecium B42762 by broth microdilution method; format: functional
Enterococcus faecalis [10] = assay: Antimicrobial activity against Enterococcus faecalis 29212 clinical isolate by broth microdilution method; format: functional
[11] = tested on: Burkholderia thailandensis; assay: Antimicrobial activity against Burkholderia thailandensis by broth microdilution method; format: functional
Bacillus anthracis [12] = assay: Inhibition of spore germination in Bacillus anthracis Sterne spores at MIC after 4 hrs; format: functional, organism-based
[13] = tested on: Mycolicibacterium smegmatis; assay: Antimicrobial activity against Mycobacterium smegmatis 700009 by broth microdilution method; format: functional; method in brief: as §1
[14] = tested on: Burkholderia pseudomallei; assay: Antimicrobial activity against Burkholderia pseudomallei DD503 by broth microdilution method; format: functional
Escherichia coli = assay: Antimicrobial activity against Escherichia coli J53 clinical isolate by broth microdilution method; format: functional
Klebsiella pneumoniae = assay: Antimicrobial activity against Klebsiella pneumoniae 5657 by broth microdilution method; format: functional; method in brief: as §1
Burkholderia cepacia = assay: Antimicrobial activity against Burkholderia cepacia clinical isolate by broth microdilution method; format: functional; method in brief: as §1
Bacillus anthracis [15] = assay: Antimicrobial activity against Bacillus anthracis Ames by broth microdilution method in presence of 10% fetal calf serum; format: functional
Bacillus anthracis [16] = assay: Antibacterial activity against Bacillus anthracis Ames spores infected in C57BL/6 mouse assessed as mouse survival rate at 1 mg/kg, ip for 5 days every 6 hrs administered 6 hrs post bacterial challenge measured up to 20 days post infection; format: functional; settings: route intraperitoneal
Brevibacillus brevis = assay: Antimicrobial activity against Bacillus brevis clinical isolate by broth microdilution method; format: functional; method in brief: as §1
Enterococcus faecalis [17] = assay: Antimicrobial activity against vancomycin-resistant Enterococcus faecalis ATCC 51575 by broth microdilution method; format: functional
Staphylococcus aureus [18] = assay: Antimicrobial activity against Staphylococcus aureus by broth microdilution method; format: functional; method in brief: as §1
[19] = tested on: Mycolicibacterium smegmatis; assay: Antimicrobial activity against Mycobacterium smegmatis 19420 by broth microdilution method; format: functional; method in brief: as §1
Bacillus subtilis [20] = assay: Antimicrobial activity against Bacillus subtilis clinical isolate by broth microdilution method; format: functional
[21] = tested on: Mycolicibacterium smegmatis; assay: Antimicrobial activity against Mycobacterium smegmatis 35798 by broth microdilution method; format: functional; method in brief: as §1
[22] = Cytotoxicity against human HeLa cells after 3 days by MTS assay in presence of 10% fetal calf serum; format: cell-based
Bacillus anthracis [23] = assay: microbe, parasite or virus in culture; settings: Ames
HeLa = assay: Effect on cell membrane integrity in human HeLa cells assessed as lactate dehydrogenase release at 32 times MIC against Staphylococcus aureus by CytoTox ONE homogenous membrane integrity assay; format: cell-based
Method in brief: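 Confluent HeLa cells in DMEM treated for 1 h with a range of compound concentrations, 1% DMSO final. […] LDH activity in the supernatant measured by a membrane-integrity kit.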

Priestia megaterium = assay: Antimicrobial activity against Bacillus megaterium clinical isolate by broth microdilution method; format: functional
Staphylococcus aureus [24] = assay: Antibacterial activity against Staphylococcus aureus Smith infected in Swiss Webster mouse assessed as assessed as protection against microbe-induced mortality at 10 mg/kg, iv administered as single dose 15 mins post bacterial challenge measured 48 hrs post infection; format: functional
Method in brief: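 Swiss Webster mice (n = 10/group) were challenged i.p. with 8.3 × 10^8 CFU. After 15 min they received a single i.v. dose in 10% dimethyl acetamide–5% dextrose in water (pH 4.0), alongside vehicle and daptomycin (10 mg/kg) controls. Survival was followed for 48 h.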

Bacillus anthracis [25] = assay: Antimicrobial activity against Bacillus anthracis Vollum clinical isolate by broth microdilution method; format: functional
Bacillus anthracis [26] = assay: microbe, parasite or virus in culture; settings: Ames; remark: listed apart in the source
Pseudomonas aeruginosa = assay: Antimicrobial activity against Pseudomonas aeruginosa PAO1 by broth microdilution method; format: functional; method in brief: as §1
Bacillus anthracis [27] = assay: Protection against Bacillus anthracis Sterne spores induced cell death in mouse J774A1 cells assessed as live viable cells at 10 uM by Sytox green dye staining assay relative to untreated control; format: functional, J774.A1
Staphylococcus aureus [28] = assay: Antimicrobial activity against methicillin-resistant Staphylococcus aureus 1094 by broth microdilution method; format: functional
Bacillus subtilis [29] = assay: Disruption of bacterial membrane permeability in Bacillus subtilis BD54 using DiSC3 fluorescent dye staining based fluorimetric assay; format: functional, organism-based
Method in brief: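 B. subtilis BD54 was grown in LB to OD600 0.4–0.5, washed and resuspended to OD600 0.1 in 5 mM HEPES pH 7.4 with 20 mM glucose. Cells were loaded with 1 µM DiSC3(5) for 10 min at room temperature, then 100 mM KCl was added. […] Fluorescence (ex 622/em 670 nm) was read after 5 min in eight wells per condition. DNP at 200 µg/ml served as positive control.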

C(=C\c1cc2ccc(C3=NCCN3)cc2[nH]1)/c1cc2ccc(C3=NCCN3)cc2[nH]1
MIC (Bacillus anthracis [1]): 0.3 µg/mL (≈ 0.76 µM)
MIC (Bacillus licheniformis): 2.3 µg/mL (≈ 5.83 µM)
MIC (Staphylococcus aureus [2]): 2.3 µg/mL (≈ 5.83 µM)
MIC (Burkholderia mallei): 1.6 µg/mL (≈ 4.06 µM)
MIC (Staphylococcus aureus [3]): 16 µg/mL (≈ 40.6 µM)
MIC (Enterococcus faecalis [4]): 0.6 µg/mL (≈ 1.52 µM)
MIC (Bacillus pumilus): 0.2 µg/mL (≈ 0.507 µM)
Activity (Bacillus anthracis [5]): 27%
MIC (Yersinia pestis): 13 µg/mL (≈ 33 µM)
MIC (Bacillus anthracis [6]): 1.2 µg/mL (≈ 3.04 µM)
MIC (Staphylococcus aureus [7]): 0.9 µg/mL (≈ 2.28 µM)
inhibition (Bacillus subtilis [8]): Active
Activity (Bacillus subtilis [9]): Active
MIC (Enterococcus faecium): 0.3 µg/mL (≈ 0.76 µM)
MIC (Enterococcus faecalis [10]): 0.3 µg/mL (≈ 0.76 µM)
MIC [11]: 19 µg/mL (≈ 48.2 µM)
inhibition (Bacillus anthracis [12]): inactive
MIC [13]: 0.2 µg/mL (≈ 0.507 µM)
MIC [14]: 3.1 µg/mL (≈ 7.86 µM)
MIC (Escherichia coli): 0.6 µg/mL (≈ 1.52 µM)
MIC (Klebsiella pneumoniae): 1.3 µg/mL (≈ 3.3 µM)
MIC (Burkholderia cepacia): 19 µg/mL (≈ 48.2 µM)
MIC (Bacillus anthracis [15]): 0.6 µg/mL
survival at 1 mg/kg (Bacillus anthracis [16]): 100%
MIC (Brevibacillus brevis): 0.6 µg/mL (≈ 1.52 µM)
MIC (Enterococcus faecalis [17]): 0.6 µg/mL (≈ 1.52 µM)
MIC (Staphylococcus aureus [18]): 1.2 µg/mL (≈ 3.04 µM)
MIC [19]: 0.2 µg/mL (≈ 0.507 µM)
MIC (Bacillus subtilis [20]): 0.3 µg/mL (≈ 0.76 µM)
MIC [21]: 0.1 µg/mL (≈ 0.253 µM)
CC50 at 72 h [22]: 10 µg/mL
MIC (Bacillus anthracis [23]): 0.2 µg/mL (≈ 0.507 µM)
Activity (HeLa): Non-toxic
MIC (Priestia megaterium): 0.6 µg/mL (≈ 1.52 µM)
survival at 10 mg/kg (Staphylococcus aureus [24]): 80%
MBC (Bacillus anthracis [25]): 1.2 µg/mL (≈ 3.04 µM)
MIC (Bacillus anthracis [25]): 0.6 µg/mL (≈ 1.52 µM)
MBC (Bacillus anthracis [26]): 2.3 µg/mL (≈ 5.83 µM)
MIC (Bacillus anthracis [26]): 0.6 µg/mL (≈ 1.52 µM)
MIC (Pseudomonas aeruginosa): 25 µg/mL (≈ 63.4 µM)
Activity (Bacillus anthracis [27]): 73%
MIC (Staphylococcus aureus [28]): 0.6 µg/mL (≈ 1.52 µM)

CCCCCCCCCC(=O)N[C@@H](Cc1c[nH]c2ccccc12)C(=O)N[C@H](CC(N)=O)C(=O)N[C@@H](CC(=O)O)C(=O)N[C@@H]1C(=O)NCC(=O)N[C@@H](CCCN)C(=O)N[C@@H](CC(=O)O)C(=O)N[C@H](C)C(=O)N[C@@H](CC(=O)O)C(=O)NCC(=O)N[C@H](CO)C(=O)N[C@@H]([C@H](C)CC(=O)O)C(=O)N[C@@H](CC(=O)c2ccccc2N)C(=O)O[C@@H]1C
survival at 10 mg/kg (Staphylococcus aureus [24]): 80%

O=[N+]([O-])c1ccc(O)c([N+](=O)[O-])c1
Activity (Bacillus subtilis [29]): Active
